Assay [1] deals with PC-3. The assay is described as follows: Cytotoxicity against human PC3 cells assessed as decrease in cell viability at 100 uM after 48 hrs. The class given is functional, cell-based. In a few lines: (§1)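 Cell viability measured in triplicate after 48 h exposure to a single 100 μM concentration. Actinomycin D served as the positive control.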
The test system of assay [2] is A549. The assay is described as follows: Cytotoxicity against human A549 cells assessed as decrease in cell viability at 100 uM after 48 hrs. The class given is functional, cell-based. In a few lines: as §1
The test system of assay [3] is PC-3. Briefly: Cytotoxicity against human PC3 cells assessed as decrease in cell viability after 48 hrs. The class given is functional, cell-based. As to conditions: PC-3, 48 h. In a few lines: (§2)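 Human cancer cell line viability assay run in triplicate with 48 h compound exposure. IC50 derived from viability data. Actinomycin D served as the positive control.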

A further assay relates to Mycolicibacterium aurum. Briefly: Antimycobacterial activity against Mycobacterium aurum ATCC 23366 after 16 to 48 hrs. The class given is functional. In a few lines:
(§3)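 Bacterial MIC assay run in triplicate and read after 16−48 h incubation. Kanamycin and ampicillin served as positive controls.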

The subject of the next assay is Bacillus spizizenii. The assay is described as follows: Antibacterial activity against Bacillus subtilis ATCC 6633 after 16 to 48 hrs. The class given is functional. In a few lines:
as §3

For assay [4], the system named is A549. The assay is described as follows: Cytotoxicity against human A549 cells assessed as decrease in cell viability after 48 hrs. The class given is functional, cell-based. The conditions noted are these: A549, 48 h. Put shortly:
as §2

The next assay relates to Micrococcus luteus. Briefly: Antibacterial activity against Micrococcus luteus NRRL B-287 after 16 to 48 hrs. The class given is functional. In a few lines: as §3
Another assay deals with Staphylococcus aureus. The assay is described as follows: Antibacterial activity against Staphylococcus aureus ATCC 6538 after 16 to 48 hrs. The class given is functional. In a few lines:
as §3

≈ marks a conversion by molar mass, not a printed value. Calls of active or inactive are those of the source. The rule behind the calls is not given here.

Take `COc1ccc(C[C@H](O)C(=O)N[C@H]2[C@@H](O)[C@H](n3cnc4c(N(C)C)ncnc43)O[C@@H]2CO)cc1`: the result with PC-3 [1] and in the assay on A549 [2] was Active.
For the compound `COc1ccc(C[C@H](NC(C)=O)C(=O)N[C@H]2[C@@H](O)[C@H](n3cnc4c(N(C)C)ncnc43)O[C@@H]2CO)cc1`, the outcome with PC-3 [1] and with A549 [2] was Active.
For `CC(=O)N[C@@H](CC(C)C)C(=O)N[C@H]1[C@@H](O)[C@H](n2cnc3c(N(C)C)ncnc32)O[C@@H]1CO`, the result in the assay with PC-3 [1] and with A549 [2] was Active.
Regarding `CC(=O)N[C@H]1[C@@H](O)[C@H](n2cnc3c(N(C)C)ncnc32)O[C@@H]1CO`, the result in the assay with PC-3 [1] and with A549 [2] was Active.
What is called IC50 is the concentration that gives 50% inhibition. In general, MIC refers to the least concentration at which growth counts as inhibited. As for `COc1ccc(C[C@H](N)C(=O)N[C@H]2[C@@H](O)[C@H](n3cnc4c(N(C)C)ncnc43)O[C@@H]2CO)cc1` [PUROMYCIN], the concentration for half-maximal inhibition (IC50) in the assay with PC-3 [3] and in the assay with A549 [4] was 300 nM throughout. Further, the MIC against Mycolicibacterium aurum, in the assay on Bacillus spizizenii, against Micrococcus luteus and in the assay with Staphylococcus aureus was 4 to 30 µM (≈ 1.89 to 14.1 µg/mL) each time.

For the origin of these results see ChEMBL document CHEMBL4266053, “Puromycins B-E, Naturally Occurring Amino-Nucleosides Produced by the Himalayan Isolate Streptomyces sp. PU-14G” (J Nat Prod, 2018).
